Assay results as given in ChEMBL document CHEMBL1250457, “Elucidation of the topography of the thapsigargin binding site in the sarco-endoplasmic calcium ATPase” (Bioorg Med Chem, 2010).

What follows are molecules tested against Sarcoplasmic/endoplasmic reticulum calcium ATPase 1 (Oryctolagus cuniculus, UniProt P04191) (assay: Inhibition of rabbit sarcoplasmic reticulum calcium ATPase by ATP regeneration assay).
Sequence of Sarcoplasmic/endoplasmic reticulum calcium ATPase 1 (P04191 whole entry): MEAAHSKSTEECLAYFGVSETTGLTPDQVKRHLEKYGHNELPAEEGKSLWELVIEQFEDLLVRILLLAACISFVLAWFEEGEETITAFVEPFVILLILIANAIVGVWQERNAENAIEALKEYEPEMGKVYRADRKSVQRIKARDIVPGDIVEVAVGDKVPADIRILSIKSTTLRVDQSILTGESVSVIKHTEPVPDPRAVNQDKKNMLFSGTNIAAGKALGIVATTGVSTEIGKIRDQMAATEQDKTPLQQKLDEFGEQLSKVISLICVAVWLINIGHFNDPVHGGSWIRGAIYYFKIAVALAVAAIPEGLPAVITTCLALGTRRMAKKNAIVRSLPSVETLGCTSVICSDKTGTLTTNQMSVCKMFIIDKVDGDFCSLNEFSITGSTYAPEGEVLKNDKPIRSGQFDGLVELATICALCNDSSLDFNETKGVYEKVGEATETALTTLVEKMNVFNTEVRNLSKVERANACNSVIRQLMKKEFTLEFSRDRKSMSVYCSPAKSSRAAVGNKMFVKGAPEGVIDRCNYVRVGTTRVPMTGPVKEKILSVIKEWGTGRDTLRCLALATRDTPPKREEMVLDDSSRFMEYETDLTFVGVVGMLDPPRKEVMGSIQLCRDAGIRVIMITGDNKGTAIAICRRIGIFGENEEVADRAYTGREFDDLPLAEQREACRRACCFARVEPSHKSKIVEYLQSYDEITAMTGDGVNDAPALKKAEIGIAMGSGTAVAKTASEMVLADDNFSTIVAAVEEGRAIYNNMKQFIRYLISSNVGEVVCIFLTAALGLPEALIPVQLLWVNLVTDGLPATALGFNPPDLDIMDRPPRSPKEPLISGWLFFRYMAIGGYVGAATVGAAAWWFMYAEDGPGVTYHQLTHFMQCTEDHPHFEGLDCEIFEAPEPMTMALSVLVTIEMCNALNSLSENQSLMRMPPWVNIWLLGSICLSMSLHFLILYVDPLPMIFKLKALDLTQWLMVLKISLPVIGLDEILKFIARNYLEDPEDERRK
Summary of the method: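 SERCA1a purified from rabbit skeletal muscle SR vesicles with low deoxycholate. Enzyme (1 mg/mL) pre-equilibrated 2.5–6 min with cumulatively added inhibitor (DMSO) in 1 mM EGTA, 1 mM Mg2+, 10 mM Tes pH 7.5, 100 mM KCl. Then diluted to 4 nM at 20 °C into NADH-coupled PK/LDH medium: 0.1 mM Ca2+, 1 mM Mg2+, 5 mM MgATP, 1 mM PEP, 0.15 mM NADH. Rate of A340 decrease.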
For `C/C=C(/C)C(=O)O[C@H]1C(C)=C2[C@H]([C@@H]1OC(=O)CCCCCCC)[C@@](C)(O)C[C@H](OC(=O)CCC)[C@@]1(O)[C@H]2OC(=O)[C@@]1(C)O`, the IC50 was 20 nM.
In the case of `C/C=C(/C)C(=O)O[C@H]1C(C)=C2[C@H]([C@@H]1OC(=O)CCCCCCC)[C@@](C)(O)C[C@H](OC(=O)CCCCCCC)[C@@]1(O)[C@H]2OC(=O)[C@@]1(C)O`, the IC50 is reported as 20 nM.
`C/C=C(/C)C(=O)O[C@H]1C(C)=C2[C@H]([C@@H]1OC(=O)CCCCCCC)[C@@](C)(OC(=O)CCC)C[C@H](OC(=O)CCC)[C@@]1(O)[C@H]2OC(=O)[C@@]1(C)O` showed an IC50 of 2.5 nM.
Work on `C/C=C(/C)C(=O)O[C@H]1C(C)=C2[C@H]([C@@H]1OC(=O)CCCCCCC)[C@@](C)(OC(=O)CCCCCCC)C[C@H](OC(=O)CCC)[C@@]1(O)[C@H]2OC(=O)[C@@]1(C)O` yielded an IC50 of 16 nM.
For `C/C=C(/C)C(=O)O[C@H]1C(C)=C2[C@H]([C@@H]1OC(=O)CCCCCCC)[C@@](C)(OC(=O)c1ccccc1)C[C@H](OC(=O)CCC)[C@@]1(O)[C@H]2OC(=O)[C@@]1(C)O`, the IC50 was 15.6 nM.
Molecule `C/C=C(/C)C(=O)O[C@H]1C(C)=C2[C@H]([C@@H]1OC(=O)CCCCCCC)[C@@](C)(OC(=O)c1ccc(-c3ccccc3)cc1)C[C@H](OC(=O)CCC)[C@@]1(O)[C@H]2OC(=O)[C@@]1(C)O` has an IC50 greater than 70 nM.
`C/C=C(/C)C(=O)O[C@H]1C(C)=C2[C@H]([C@@H]1OC(=O)CCCCCCC)[C@@](C)(OC(=O)Cc1ccc(-c3ccccc3)cc1)C[C@H](OC(=O)CCC)[C@@]1(O)[C@H]2OC(=O)[C@@]1(C)O` gave an IC50 of 27 nM.
With `C/C=C(/C)C(=O)O[C@H]1C(C)=C2[C@H]([C@@H]1OC(=O)c1ccccc1)[C@@](C)(OC(C)=O)C[C@H](OC(=O)CCC)[C@@]1(O)[C@H]2OC(=O)[C@@]1(C)O` the IC50 was 1.6 nM.
With `C/C=C(/C)C(=O)O[C@H]1C(C)=C2[C@H]([C@@H]1OC(=O)CCCCCCC)[C@@](C)(OC(=O)CCC)C[C@@H]1OC(C)(C)O[C@]3(C)C(=O)O[C@@H]2[C@]13OC(=O)CCC` the IC50 was greater than 70 nM.
`C/C=C(/C)C(=O)O[C@H]1C(C)=C2[C@H]([C@@H]1OC(=O)CCCCCCC)[C@@](C)(OC(=O)CCC)C[C@@H]1OC(C)(C)O[C@]3(C)C(=O)O[C@@H]2[C@]13O` was tested, and the IC50 was 19 nM.
Work on `C/C=C(/C)C(=O)O[C@H]1C(C)=C2[C@H]([C@@H]1OC(=O)CCCCCCC)[C@@](C)(OC(=O)CCC)C[C@H](OC(=O)CCC)[C@@]1(O)[C@H]2OC(=O)[C@@]1(C)OC(=O)CCC` yielded an IC50 of 11.1 nM.
Molecule `CCCCCCCC(=O)O[C@H]1[C@H]2C(=C(C)[C@@H]1O)[C@@H]1OC(=O)[C@@](C)(O)[C@@]1(O)[C@@H](OC(=O)CCC)C[C@]2(C)OC(C)=O` has an IC50 greater than 70 nM.
In the case of `CCCCCCCC(=O)O[C@H]1[C@H]2C(=C(C)[C@@H]1OC(=O)c1ccccc1)[C@@H]1OC(=O)[C@@](C)(O)[C@@]1(O)[C@@H](OC(=O)CCC)C[C@]2(C)OC(C)=O`, the IC50 is reported as 0.8 nM.
`CCCCCCCC(=O)O[C@H]1[C@H]2C(=C(C)[C@@H]1OC(=O)c1cccc(C)c1)[C@@H]1OC(=O)[C@@](C)(O)[C@@]1(O)[C@@H](OC(=O)CCC)C[C@]2(C)OC(C)=O` showed an IC50 of 9 nM.
`CCCCCCCC(=O)O[C@H]1[C@H]2C(=C(C)[C@@H]1OC(=O)Cc1ccc(-c3ccccc3)cc1)[C@@H]1OC(=O)[C@@](C)(O)[C@@]1(O)[C@@H](OC(=O)CCC)C[C@]2(C)OC(C)=O` gave an IC50 of 18 nM.
Work on `CCCCCCCC(=O)O[C@H]1[C@H]2C(=C(C)[C@@H]1OC(=O)c1ccccc1-c1ccccc1)[C@@H]1OC(=O)[C@@](C)(O)[C@@]1(O)[C@@H](OC(=O)CCC)C[C@]2(C)OC(C)=O` yielded an IC50 of 3 nM.
`CCCCCCCC(=O)O[C@H]1[C@H]2C(=C(C)[C@@H]1OC(=O)c1ccc(C)cc1)[C@@H]1OC(=O)[C@@](C)(O)[C@@]1(O)[C@@H](OC(=O)CCC)C[C@]2(C)OC(C)=O` showed an IC50 of 44 nM.
`CCCCCCCC(=O)O[C@H]1[C@H]2C(=C(C)[C@@H]1OC(=O)c1ccc(-c3ccccc3)cc1)[C@@H]1OC(=O)[C@@](C)(O)[C@@]1(O)[C@@H](OC(=O)CCC)C[C@]2(C)OC(C)=O` showed an IC50 greater than 70 nM.
For `C/C=C(/C)C(=O)O[C@H]1C(C)=C2[C@H]([C@@H]1OC(=O)CCCCCCC)[C@@](C)(OC(C)=O)C[C@H](O)[C@@]1(O)[C@H]2OC(=O)[C@@]1(C)O` [DEBUTANOYLTHAPSIGARGIN], the IC50 was 10 nM.
Molecule `C/C=C(/C)C(=O)O[C@H]1C(C)=C2[C@H]([C@@H]1OC(=O)CCCCCCC)[C@@](C)(OC(C)=O)C[C@H](OC(=O)CCC)[C@@]1(O)[C@H]2OC(=O)[C@@]1(C)O` [THAPSIGARGIN] has an IC50 of 0.2 nM.
